{"source": "ChEMBL document CHEMBL1144541", "about": "“Antinociceptive and antiinflammatory activities and QSAR studies on 2-substituted-4,5-diphenyl-1H-imidazoles” (2007)", "assay_type_in_all_cases": "functional", "key": {"Mus musculus [1]": {"tested_on": "Mus musculus", "assay": "Antinociceptive activity in ip dosed Swiss albino mouse assessed as latency time after 30 mins by hot plate method", "summary_of_the_method": "(§1)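 Swiss albino mice (20–25 g) were housed 7 days at 30 ± 1 °C before testing, in groups of six. Compounds were given ip at 9.5–12.58 mg/kg as a 0.2% Tween suspension. Mice were placed on a 55 ± 0.5 °C hot plate before dosing and at 15, 30, 60 and 120 min after dosing, with a 15 s cut-off. Significance was assessed by Student's t test.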"}, "Mus musculus [2]": {"tested_on": "Mus musculus", "assay": "Antinociceptive activity in ip dosed Swiss albino mouse assessed as latency time after 120 mins by tail flick method", "summary_of_the_method": "(§2)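 Swiss albino mice (20–25 g) received compounds ip at 9.5–12.58 mg/kg in 0.2% Tween suspension. Tail-flick latency to radiant heat was measured, with stimulus intensity set to give a 3–4 s baseline. Readings were taken just before injection and at 15, 30, 60 and 120 min after. Significance was assessed by Student's t test.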"}, "Mus musculus [3]": {"tested_on": "Mus musculus", "assay": "Antinociceptive activity in ip dosed Swiss albino mouse assessed as latency time after 30 mins by tail flick method", "summary_of_the_method": "as §2"}, "Mus musculus [4]": {"tested_on": "Mus musculus", "assay": "Antinociceptive activity in ip dosed Swiss albino mouse assessed as latency time after 15 mins by tail flick method", "summary_of_the_method": "as §2"}, "Mus musculus [5]": {"tested_on": "Mus musculus", "assay": "Antinociceptive activity in ip dosed Swiss albino mouse assessed as latency time after 60 mins by hot plate method", "summary_of_the_method": "as §1"}, "Mus musculus [6]": {"tested_on": "Mus musculus", "assay": "Antinociceptive activity in ip dosed Swiss albino mouse assessed as latency time by hot plate method", "summary_of_the_method": "as §1"}, "Rattus norvegicus [7]": {"tested_on": "Rattus norvegicus", "assay": "Antiinflammatory activity assessed as reduction of carrageenan-induced paw volume in intraperitoneally dosed Wistar rat after 3 hrs", "set-up": "scale not given: the % may be the effect or the level left", "summary_of_the_method": "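Wistar rats of either sex (120–150 g) were dosed ip with compounds at 9.5–12.58 mg/kg in 0.2% Tween suspension. After 1 h, 0.05 ml of 1.0% w/v carrageenan in 0.9% NaCl was injected into the left hind paw. Paw volume was measured by mercury-displacement plethysmometry before injection and at 1, 2 and 3 h. Percent inhibition of the 3 h swelling was calculated.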"}, "Mus musculus [8]": {"tested_on": "Mus musculus", "assay": "Antinociceptive activity in ip dosed Swiss albino mouse assessed as latency time after 120 mins by hot plate method", "summary_of_the_method": "as §1"}, "Mus musculus [9]": {"tested_on": "Mus musculus", "assay": "Antinociceptive activity in ip dosed Swiss albino mouse assessed as latency time after 15 mins by hot plate method", "summary_of_the_method": "as §1"}, "Mus musculus [10]": {"tested_on": "Mus musculus", "assay": "Antinociceptive activity in ip dosed Swiss albino mouse assessed as latency time by tail flick method", "summary_of_the_method": "as §2"}, "Mus musculus [11]": {"tested_on": "Mus musculus", "assay": "Antinociceptive activity in ip dosed Swiss albino mouse assessed as latency time after 60 mins by tail flick method", "summary_of_the_method": "as §2"}, "Rattus norvegicus [12]": {"tested_on": "Rattus norvegicus", "assay": "Antiinflammatory activity assessed as reduction of carrageenan-induced paw volume in Wistar rat at 10 mg/kg, ip after 3 hrs", "settings": "route intraperitoneal"}}}
{"smiles": "O=[N+]([O-])c1ccccc1-c1nc(-c2ccccc2)c(-c2ccccc2)[nH]1", "values": [{"measurement": "Activity", "setting": "Mus musculus [1]", "result": 4.62, "unit": "s"}, {"measurement": "Activity", "setting": "Mus musculus [2]", "result": 4.39, "unit": "s"}, {"measurement": "Activity", "setting": "Mus musculus [3]", "result": 4.38, "unit": "s"}, {"measurement": "Activity", "setting": "Mus musculus [4]", "result": 4.1, "unit": "s"}, {"measurement": "Activity", "setting": "Mus musculus [5]", "result": 4.67, "unit": "s"}, {"measurement": "Activity", "setting": "Mus musculus [6]", "result": 4.5, "unit": "s"}, {"measurement": "Activity", "setting": "Rattus norvegicus [7]", "result": 30.24, "unit": "%"}, {"measurement": "Activity", "setting": "Mus musculus [8]", "result": 4.71, "unit": "s"}, {"measurement": "Activity", "setting": "Mus musculus [9]", "result": 4.52, "unit": "s"}, {"measurement": "Activity", "setting": "Mus musculus [10]", "result": 4.09, "unit": "s"}, {"measurement": "Activity", "setting": "Mus musculus [11]", "result": 4.38, "unit": "s"}]}
{"smiles": "C(=C\\c1nc(-c2ccccc2)c(-c2ccccc2)[nH]1)/c1ccccc1", "values": [{"measurement": "Activity", "setting": "Mus musculus [1]", "result": 5.58, "unit": "s"}, {"measurement": "Activity", "setting": "Mus musculus [2]", "result": 4.75, "unit": "s"}, {"measurement": "Activity", "setting": "Mus musculus [4]", "result": 4.28, "unit": "s"}, {"measurement": "Activity", "setting": "Mus musculus [5]", "result": 5.94, "unit": "s"}, {"measurement": "Activity", "setting": "Mus musculus [6]", "result": 4.67, "unit": "s"}, {"measurement": "inhibition in vivo at 10 mg/kg", "setting": "Rattus norvegicus [12]", "result": 55.8, "unit": "%"}, {"measurement": "Activity", "setting": "Rattus norvegicus [7]", "result": 55.82, "unit": "%"}, {"measurement": "Activity", "setting": "Mus musculus [8]", "result": 6.12, "unit": "s"}, {"measurement": "Activity", "setting": "Mus musculus [9]", "result": 5.17, "unit": "s"}, {"measurement": "Activity", "setting": "Mus musculus [10]", "result": 4.16, "unit": "s"}, {"measurement": "Activity", "setting": "Mus musculus [11]", "result": 4.68, "unit": "s"}]}
{"smiles": "COc1ccc(-c2nc(-c3ccccc3)c(-c3ccccc3)[nH]2)cc1", "values": [{"measurement": "Activity", "setting": "Mus musculus [1]", "result": 7.89, "unit": "s"}, {"measurement": "Activity", "setting": "Mus musculus [2]", "result": 10.83, "unit": "s"}, {"measurement": "Activity", "setting": "Mus musculus [3]", "result": 7.45, "unit": "s"}, {"measurement": "Activity", "setting": "Mus musculus [4]", "result": 4.98, "unit": "s"}, {"measurement": "Activity", "setting": "Mus musculus [5]", "result": 9.67, "unit": "s"}, {"measurement": "Activity", "setting": "Mus musculus [6]", "result": 4.87, "unit": "s"}, {"measurement": "inhibition in vivo at 10 mg/kg", "setting": "Rattus norvegicus [12]", "result": 86, "unit": "%"}, {"measurement": "Activity", "setting": "Rattus norvegicus [7]", "result": 86.05, "unit": "%"}, {"measurement": "Activity", "setting": "Mus musculus [8]", "result": 10.87, "unit": "s"}, {"measurement": "Activity", "setting": "Mus musculus [9]", "result": 5.02, "unit": "s"}, {"measurement": "Activity", "setting": "Mus musculus [10]", "result": 4.58, "unit": "s"}, {"measurement": "Activity", "setting": "Mus musculus [11]", "result": 9.17, "unit": "s"}]}
{"smiles": "Clc1ccccc1-c1nc(-c2ccccc2)c(-c2ccccc2)[nH]1", "values": [{"measurement": "Activity", "setting": "Mus musculus [1]", "result": 6.25, "unit": "s"}, {"measurement": "Activity", "setting": "Mus musculus [2]", "result": 8.85, "unit": "s"}, {"measurement": "Activity", "setting": "Mus musculus [3]", "result": 5.78, "unit": "s"}, {"measurement": "Activity", "setting": "Mus musculus [4]", "result": 4.14, "unit": "s"}, {"measurement": "Activity", "setting": "Mus musculus [5]", "result": 8.2, "unit": "s"}, {"measurement": "Activity", "setting": "Mus musculus [6]", "result": 4.67, "unit": "s"}, {"measurement": "Activity", "setting": "Rattus norvegicus [7]", "result": 62.8, "unit": "%"}, {"measurement": "Activity", "setting": "Mus musculus [8]", "result": 9.01, "unit": "s"}, {"measurement": "Activity", "setting": "Mus musculus [9]", "result": 4.62, "unit": "s"}, {"measurement": "Activity", "setting": "Mus musculus [10]", "result": 4.2, "unit": "s"}, {"measurement": "Activity", "setting": "Mus musculus [11]", "result": 7.27, "unit": "s"}]}
{"smiles": "COc1ccc2c(c1)c(CC(=O)O)c(C)n2C(=O)c1ccc(Cl)cc1", "note": "[INDOMETHACIN]", "values": [{"measurement": "inhibition in vivo at 10 mg/kg", "setting": "Rattus norvegicus [12]", "result": 95.3, "unit": "%"}]}
